Test results from ChEMBL document CHEMBL1134494, “2-Amino-6-arylsulfonylbenzonitriles as non-nucleoside reverse transcriptase inhibitors of HIV-1” (J Med Chem, 2001).
pIC50: −log10 of the molar value.

What was measured:
[1] = system: Human immunodeficiency virus 1; experiment: Antiviral activity against HIV-1 infected human MT-4 cells.; format: functional, organism-based; conditions: Human immunodeficiency virus 1, MT4
Procedure, shortened: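 HTLV-1-transformed MT4 cells were infected with HIV-1 strain 3B at 100× the amount giving a 50% drop in cell growth. They were cultured 5 days with a range of compound concentrations. IC50 is the concentration restoring 50% of infected-cell growth (cytopathic effect) relative to uninfected MT4 controls.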

MT4 = experiment: Cell culture cytotoxicity against MT-4 cells.; format: functional, cell-based; conditions: Homo sapiens
Procedure, shortened: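 MT4 cells were exposed to compound in parallel with the 5-day HIV-1 strain 3B cytopathic-effect assay. Compound-induced cytotoxicity is reported as the cell culture cytotoxicity IC50 (CCIC50).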

[2] = target: Human immunodeficiency virus type 1 reverse transcriptase (Human immunodeficiency virus 1, UniProt Q72547); experiment: Inhibitory activity against HIV-1 reverse transcriptase
Procedure, shortened: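 Recombinant HIV RT at 1 nM was combined with 40 nM Eu-chelate-labeled biotinylated DNA primer/RNA template and 100 nM Cy5-dUTP. Reactions were started with enzyme.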

Structure (SMILES) | pIC50 [1] | pIC50 (MT4) | pIC50 [2]
Cc1cccc(S(=O)(=O)c2cccc(N)c2C#N)c1 | 6.40 | 3.75 | 6.70
N#Cc1c(N)cccc1Sc1cccc(F)c1 | 5.01 | 3.79 | 4.92
Nc1cccc(S(=O)(=O)c2ccccc2)c1 | < 4.30 | < 4.30 | 
COc1ccccc1[S+]([O-])c1cccc(N)c1C#N (stereo unspecified) | 5.32 | < 3.70 | 4.92
Cc1cc(C)cc(Sc2cccc(N)c2C#N)c1 | 6.37 | < 5.70 | 5.96
Cc1cccc(Sc2cccc(N)c2C#N)c1 | 5.21 | 4.10 | 6.02
N#Cc1c(N)cccc1[S+]([O-])c1cc(Cl)ccc1Cl (stereo unspecified) | 5.01 | < 3.70 | 5.21
COc1cc([S+]([O-])c2cccc(N)c2C#N)cc(C(F)(F)F)c1 (stereo unspecified) | 5.68 | 3.97 | 6.05
N#Cc1c(N)cccc1Sc1cccc(C(F)(F)F)c1 | 4.89 | 4.47 | 5.15
COc1ccccc1S(=O)(=O)c1cccc(N)c1C#N | 6.22 | 3.84 | 5.85
CCCCOc1cc(C)cc(S(=O)(=O)c2cccc(N)c2C#N)c1 | 6.22 | < 5.70 | 6.40
COc1ccc(S(=O)(=O)c2cccc(N)c2C#N)cc1 | 4.60 | < 3.70 | 4.89
Cc1ccccc1[S+]([O-])c1cccc(N)c1C#N (stereo unspecified) | 4.03 | < 3.70 | < 4.68
N#Cc1c(N)cccc1S(=O)(=O)c1ccccc1F | 5.52 | 4.24 | 5.30
N#Cc1c(N)cccc1S(=O)(=O)c1ccccc1 | 5.70 | < 5.30 | 5.16
COc1cc(C)cc(Sc2cccc(N)c2C#N)c1 | 5.70 | 5.00 | 6.85
N#Cc1c(N)cccc1S(=O)(=O)c1ccccc1Cl | 5.39 | < 3.70 | 5.23
N#Cc1c(N)cccc1[S+]([O-])c1cccc(Br)c1 (stereo unspecified) | 7.10 |  | 5.32
Cc1cc(Cl)cc([S+]([O-])c2cccc(N)c2C#N)c1 (stereo unspecified) | 6.49 | < 3.70 | 6.28
Cc1cc(Cl)cc(Sc2cccc(N)c2C#N)c1 | 5.75 | 4.80 | 5.77
Cc1ccc(Sc2cccc(N)c2C#N)cc1 | 3.94 | < 3.70 | 5.24
N#Cc1ccc(S(=O)(=O)c2cccc(N)c2C#N)cc1 | 4.10 | < 3.70 | < 4.74
N#Cc1c(N)cccc1[S+]([O-])c1ccccc1Br (stereo unspecified) | 4.41 | 3.77 | < 4.72
O=[N+]([O-])c1ccccc1S(=O)(=O)c1ccccc1[N+](=O)[O-] |  |  | 4.85

Structure (SMILES) | pIC50 [1] | pIC50 (MT4) | pIC50 [2]
Cc1cc(C)cc([S+]([O-])c2cccc(N)c2C#N)c1 (stereo unspecified) | 6.47 | 3.70 | 6.30
N#Cc1c(N)cccc1Sc1ccccc1Br | 4.52 | 4.39 | < 4.68
N#Cc1c(N)cccc1Sc1ccccc1 | 4.84 | 3.77 | 5.06
N#Cc1ccccc1[S+]([O-])c1cccc(N)c1C#N (stereo unspecified) | 5.41 | < 3.70 | 5.00
COc1ccc([S+]([O-])c2cccc(N)c2C#N)cc1 (stereo unspecified) | < 3.70 | < 3.70 | < 4.70
COc1cccc([S+]([O-])c2cccc(N)c2C#N)c1 (stereo unspecified) | 4.80 | < 4.10 | 4.72
N#Cc1c(N)cccc1Sc1cccc(Br)c1 | 5.29 | 4.28 | 4.82
N#Cc1c(N)cccc1Sc1ccc(Cl)cc1 | < 4.49 | 3.95 | 4.92
Cc1cc(C)cc(S(=O)(=O)c2cccc(NC3CCCCC3)c2C#N)c1 | < 3.70 | < 3.70 | 
N#Cc1c(N)cccc1S(=O)(=O)c1ccc2ccccc2c1 | 7.30 | < 3.70 | 7.52
O=[N+]([O-])c1ccccc1S(=O)(=O)c1ccccc1 | 5.66 |  | 4.80
COc1cc(Sc2cccc(N)c2C#N)cc(C(F)(F)F)c1 | 5.29 | 5.05 | 4.89
CCCOc1cc(C)cc(S(=O)(=O)c2cccc(N)c2C#N)c1 | 7.22 | 4.96 | 
N#Cc1c(N)cccc1S(=O)(=O)c1ccc(Br)cc1 | 4.70 | < 3.70 | < 4.85
N#Cc1ccccc1S(=O)(=O)c1cccc(N)c1C#N | 5.27 | < 3.70 | 5.22
Cc1ccc(S(=O)(=O)c2cccc(N)c2C#N)cc1 | 5.02 | < 3.70 | 5.14
Cc1cccc([S+]([O-])c2cccc(N)c2C#N)c1 (stereo unspecified) | 4.53 | < 3.70 | 5.00
N#Cc1c(N)cccc1S(=O)(=O)c1cccc(F)c1 | 5.52 | < 3.70 | 
Cc1ccc([S+]([O-])c2cccc(N)c2C#N)cc1 (stereo unspecified) | 4.31 | < 3.70 | < 4.68
Cc1cc(C)cc(S(=O)(=O)c2cccc(F)c2C#N)c1 | 5.82 | < 3.70 | 
N#Cc1cccc(S(=O)(=O)c2cccc(N)c2C#N)c1 | 5.62 | < 3.70 | 5.74
COc1cccc(Sc2cccc(N)c2C#N)c1 | 5.22 | < 3.70 | 5.82
CCOc1cc(C)cc(S(=O)(=O)c2cccc(N)c2C#N)c1 | 7.22 | 5.05 | 
N#Cc1c(N)cccc1Sc1cccc(Cl)c1 | 5.13 | 4.28 | 4.80

Structure (SMILES) | pIC50 [1] | pIC50 (MT4) | pIC50 [2]
N#Cc1c(N)cccc1Sc1cccc(N)c1 | 4.50 | 3.77 | < 4.64
N#Cc1ccc(Sc2cccc(N)c2C#N)cc1 | 4.36 | < 3.70 | < 4.72
O=[N+]([O-])c1ccccc1Sc1ccccc1[N+](=O)[O-] | 4.03 | < 3.70 | < 4.70
N#Cc1ccc([S+]([O-])c2cccc(N)c2C#N)cc1 (stereo unspecified) | < 3.70 | < 3.70 | < 4.64
N#Cc1c(N)cccc1S(=O)(=O)c1ccccc1Br | 5.30 | 4.40 | 4.92
COc1cc(C)cc(S(=O)(=O)c2cccc(F)c2C#N)c1 | 4.29 | 5.10 | 
COc1cccc(S(=O)(=O)c2cccc(N)c2C#N)c1 | 6.05 | < 3.70 | 6.22
COc1ccccc1Sc1cccc(N)c1C#N | 5.37 | < 3.70 | 5.57
Cc1cc(O)cc(S(=O)(=O)c2cccc(N)c2C#N)c1 | 6.37 | 3.78 | 
N#Cc1c(F)cccc1S(=O)(=O)c1cc(Cl)cc(Cl)c1 | 4.38 | 3.73 | 
N#Cc1c(N)cccc1[S+]([O-])c1ccc(Br)cc1 (stereo unspecified) | 4.69 | < 3.70 | < 4.68
N#Cc1cccc([S+]([O-])c2cccc(N)c2C#N)c1 (stereo unspecified) | 4.85 | < 3.70 | < 4.82
N#Cc1c(N)cccc1Sc1ccccc1Cl | 5.39 | 4.48 | 5.14
N#Cc1cccc(Sc2cccc(N)c2C#N)c1 | 5.76 | 4.10 | 5.96
N#Cc1c(N)cccc1Sc1cc(Cl)ccc1Cl | < 6.10 | 5.37 | 5.46
N#Cc1c(N)cccc1S(=O)(=O)c1cccc(C(F)(F)F)c1 | 5.46 | 3.71 | 5.28
N#Cc1c(N)cccc1S(=O)(=O)c1cccc(Br)c1 | 6.27 | < 3.70 | 6.70
Cc1ccccc1S(=O)(=O)c1cccc(N)c1C#N | 5.64 | < 3.70 | 5.35
N#Cc1ccccc1Sc1cccc(N)c1C#N | < 5.19 | 4.38 | 5.04
N#Cc1c(N)cccc1[S+]([O-])c1cccc(C(F)(F)F)c1 (stereo unspecified) | 4.40 | 3.90 | < 4.66
N#Cc1c(N)cccc1S(=O)(=O)c1ccc(Cl)cc1 | 5.52 | < 5.30 | 
CCCCNc1cccc(S(=O)(=O)c2cc(C)cc(C)c2)c1C#N | < 4.92 | < 3.70 | 
N#Cc1c(N)cccc1S(=O)(=O)c1cc(Cl)ccc1Cl | 6.52 | < 3.70 | 6.52
N#Cc1c(N)cccc1S(=O)(=O)c1cccc(Cl)c1 | 6.23 | < 3.70 | 6.40
